Laboratory results as given in the M2OR odorant receptor database.

Assays:
Details in all cases: stereoisomer not certain
OR10A3 (Homo sapiens) = molecular target: T1, OR10A3 (Homo sapiens) (UniProt P58181)
T1 sequence (whole entry): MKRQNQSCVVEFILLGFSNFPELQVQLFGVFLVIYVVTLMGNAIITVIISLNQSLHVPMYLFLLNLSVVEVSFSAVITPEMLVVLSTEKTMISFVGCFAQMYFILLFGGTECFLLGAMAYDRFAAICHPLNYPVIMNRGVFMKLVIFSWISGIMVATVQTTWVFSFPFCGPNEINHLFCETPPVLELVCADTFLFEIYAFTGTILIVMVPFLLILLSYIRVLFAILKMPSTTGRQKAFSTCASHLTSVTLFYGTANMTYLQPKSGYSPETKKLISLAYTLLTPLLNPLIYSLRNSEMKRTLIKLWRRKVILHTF
Method in brief: (§1)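 Transient luciferase assays in mammalian cell lines were common, though methods varied by source. The values come from published papers and their supplementary material, with extra details from the original authors when needed. Responsive refers to a measured signal the original authors judged statistically different from baseline, and non-responsive (inactive) to the remainder.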

OR10A4 (Homo sapiens) = molecular target: T2, OR10A4 (Homo sapiens) (UniProt Q9H209)
T2 sequence (whole entry): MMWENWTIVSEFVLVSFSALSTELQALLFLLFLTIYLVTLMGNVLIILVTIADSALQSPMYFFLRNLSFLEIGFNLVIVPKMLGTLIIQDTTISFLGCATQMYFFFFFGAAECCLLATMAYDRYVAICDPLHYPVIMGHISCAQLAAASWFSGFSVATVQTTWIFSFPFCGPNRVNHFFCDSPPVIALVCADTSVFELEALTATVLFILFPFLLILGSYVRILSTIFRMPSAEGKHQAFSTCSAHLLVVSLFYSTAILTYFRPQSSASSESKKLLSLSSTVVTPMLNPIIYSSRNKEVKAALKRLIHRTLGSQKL
Method in brief: as §1

OR10A5 (Homo sapiens) = molecular target: T3, OR10A5 (Homo sapiens) (UniProt Q9H207)
T3 sequence (whole entry): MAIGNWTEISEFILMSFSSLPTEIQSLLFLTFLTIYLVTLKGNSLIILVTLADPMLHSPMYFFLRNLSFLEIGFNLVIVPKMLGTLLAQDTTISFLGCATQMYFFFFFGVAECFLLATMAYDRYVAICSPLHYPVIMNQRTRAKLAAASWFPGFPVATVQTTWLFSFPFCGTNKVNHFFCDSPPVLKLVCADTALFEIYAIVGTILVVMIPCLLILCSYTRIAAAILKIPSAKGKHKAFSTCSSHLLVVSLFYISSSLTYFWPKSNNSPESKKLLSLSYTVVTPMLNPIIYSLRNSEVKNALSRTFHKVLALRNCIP
Method in brief: as §1

OR10A6 (Homo sapiens) = molecular target: T4, OR10A6 (Homo sapiens) (UniProt Q8NH74)
T4 sequence (whole entry): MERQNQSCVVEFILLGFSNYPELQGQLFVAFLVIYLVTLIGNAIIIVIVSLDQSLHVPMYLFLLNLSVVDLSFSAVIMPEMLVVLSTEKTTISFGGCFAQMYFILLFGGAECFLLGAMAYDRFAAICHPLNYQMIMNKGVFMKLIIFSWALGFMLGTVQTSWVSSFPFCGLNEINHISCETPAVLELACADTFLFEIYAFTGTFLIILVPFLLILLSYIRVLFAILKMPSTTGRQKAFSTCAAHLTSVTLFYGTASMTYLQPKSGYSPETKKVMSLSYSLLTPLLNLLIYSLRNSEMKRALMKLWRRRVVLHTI
Method in brief: as §1

OR10A7 (Homo sapiens) = molecular target: T5, OR10A7 (Homo sapiens) (UniProt Q8NGE5)
T5 sequence (whole entry): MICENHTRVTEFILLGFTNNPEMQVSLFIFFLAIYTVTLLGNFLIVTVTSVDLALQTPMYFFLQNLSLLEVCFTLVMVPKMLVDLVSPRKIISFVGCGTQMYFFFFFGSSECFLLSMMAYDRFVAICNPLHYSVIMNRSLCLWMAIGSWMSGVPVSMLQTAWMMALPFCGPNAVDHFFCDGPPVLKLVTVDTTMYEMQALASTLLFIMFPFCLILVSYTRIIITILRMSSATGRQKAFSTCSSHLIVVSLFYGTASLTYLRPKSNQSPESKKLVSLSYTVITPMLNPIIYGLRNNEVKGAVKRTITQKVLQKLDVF
Method in brief: as §1

OR10AD1 (Homo sapiens) = molecular target: T6, OR10AD1 (Homo sapiens) (UniProt Q8NGE0)
T6 sequence (whole entry): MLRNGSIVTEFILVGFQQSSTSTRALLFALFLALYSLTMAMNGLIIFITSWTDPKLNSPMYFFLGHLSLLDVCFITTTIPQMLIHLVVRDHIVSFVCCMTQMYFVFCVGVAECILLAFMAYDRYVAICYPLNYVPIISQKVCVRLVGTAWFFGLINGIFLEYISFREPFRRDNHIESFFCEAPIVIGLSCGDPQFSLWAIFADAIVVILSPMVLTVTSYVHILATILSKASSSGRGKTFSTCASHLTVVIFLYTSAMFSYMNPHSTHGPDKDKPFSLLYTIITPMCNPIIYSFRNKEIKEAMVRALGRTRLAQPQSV
Method in brief: as §1

OR10AG1 (Homo sapiens) = molecular target: T7, OR10AG1 (Homo sapiens) (UniProt Q8NH19)
T7 sequence (whole entry): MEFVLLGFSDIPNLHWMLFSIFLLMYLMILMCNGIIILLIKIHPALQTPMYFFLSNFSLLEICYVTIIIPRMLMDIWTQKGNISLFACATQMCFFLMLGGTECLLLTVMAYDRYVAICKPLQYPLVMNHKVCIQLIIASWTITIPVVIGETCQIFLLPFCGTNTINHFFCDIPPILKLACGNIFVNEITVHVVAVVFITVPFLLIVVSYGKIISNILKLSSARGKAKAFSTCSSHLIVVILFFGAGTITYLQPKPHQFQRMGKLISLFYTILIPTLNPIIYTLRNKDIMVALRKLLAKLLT
Method in brief: as §1

OR10C1 (Homo sapiens) = molecular target: T8, OR10C1 (Homo sapiens) (UniProt Q96KK4)
T8 sequence (whole entry): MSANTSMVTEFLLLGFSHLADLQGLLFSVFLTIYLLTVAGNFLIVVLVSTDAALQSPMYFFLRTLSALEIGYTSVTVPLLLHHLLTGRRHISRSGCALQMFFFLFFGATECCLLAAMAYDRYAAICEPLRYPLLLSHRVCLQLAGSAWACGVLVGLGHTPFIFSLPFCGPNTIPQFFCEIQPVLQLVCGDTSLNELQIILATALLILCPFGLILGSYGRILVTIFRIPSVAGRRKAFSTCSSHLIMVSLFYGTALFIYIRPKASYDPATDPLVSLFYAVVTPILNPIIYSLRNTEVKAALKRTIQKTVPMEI
Method in brief: as §1

OR10D3 (Homo sapiens) = molecular target: T9, OR10D3 (Homo sapiens) (UniProt Q8NH80)
T9 sequence (whole entry): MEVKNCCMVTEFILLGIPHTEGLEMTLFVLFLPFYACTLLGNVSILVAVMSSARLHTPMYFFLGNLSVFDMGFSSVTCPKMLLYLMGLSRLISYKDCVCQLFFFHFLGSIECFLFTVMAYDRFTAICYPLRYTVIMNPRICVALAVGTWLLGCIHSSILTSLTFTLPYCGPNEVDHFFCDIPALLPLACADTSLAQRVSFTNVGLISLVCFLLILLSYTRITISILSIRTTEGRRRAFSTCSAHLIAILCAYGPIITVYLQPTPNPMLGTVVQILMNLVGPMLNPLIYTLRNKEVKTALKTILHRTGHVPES
Method in brief: as §1

Measured: odorant receptor agonist call;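 further: active if original authors judged signal statistically different from baseline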

CCCCCC(=O)C(C)C(C)=O (centres undefined)
inactive: all assays above
